# From ChEMBL document CHEMBL1129380, “Synthesis, activity, and molecular modeling of a new series of tricyclic pyridazinones as selective aldose reductase inhibitors” (J Med Chem, 1996)
# Key:
# Bos taurus = species on record: Bos taurus; experiment: Inhibition of Aldehyde reductase 1; design: concentration or dose not given beside the values; settings: concentration not given here
# Procedure, shortened: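 Partially purified bovine kidney ALR1 (ammonium sulfate fractionation plus DEAE-52 batch step, 11.3 mU/mg), at 3.5 mU/mL. Assay at 37 °C with 20 mM D-glucuronate and 0.12 mM NADPH in 0.1 M sodium phosphate, pH 7.2. Inhibitor added in DMSO, kept at 1%. NADPH oxidation read at 340 nm against a substrate-free blank. IC50 from the log dose–inhibition curve, duplicates.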
# [1] = target: Sorbitol dehydrogenase (Ovis aries) (UniProt P07846); experiment: Inhibition of sorbitol dehydrogenase from sheep liver (40 U/mg of protein)
# [2] = target: Aldo-keto reductase family 1 member B1 (Bos taurus) (UniProt P16116); experiment: (§1) Evaluated for inhibition of Aldose reductase 2
# Procedure, shortened: (§2)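 Calf lens ALR2, partially purified by DE-52 (6.5 mU/mg), at 3.5 mU/mL. Assay at 37 °C with 4.7 mM D,L-glyceraldehyde and 0.11 mM NADPH in 0.25 M sodium phosphate, pH 6.8, with 0.38 M ammonium sulfate. Inhibitor in DMSO (1% final). A340 decrease corrected by a no-substrate blank.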
# [3] = target: Aldo-keto reductase family 1 member B1 (Bos taurus, UniProt P16116); experiment: as §1; procedure, shortened: as §2
# [4] = target: T1, Glutathione reductase, mitochondrial (Homo sapiens) (UniProt P00390); experiment: (§3) Inhibition of glutathione reductase; settings: Saccharomyces cerevisiae; concentration not given here
# T1 sequence (whole entry): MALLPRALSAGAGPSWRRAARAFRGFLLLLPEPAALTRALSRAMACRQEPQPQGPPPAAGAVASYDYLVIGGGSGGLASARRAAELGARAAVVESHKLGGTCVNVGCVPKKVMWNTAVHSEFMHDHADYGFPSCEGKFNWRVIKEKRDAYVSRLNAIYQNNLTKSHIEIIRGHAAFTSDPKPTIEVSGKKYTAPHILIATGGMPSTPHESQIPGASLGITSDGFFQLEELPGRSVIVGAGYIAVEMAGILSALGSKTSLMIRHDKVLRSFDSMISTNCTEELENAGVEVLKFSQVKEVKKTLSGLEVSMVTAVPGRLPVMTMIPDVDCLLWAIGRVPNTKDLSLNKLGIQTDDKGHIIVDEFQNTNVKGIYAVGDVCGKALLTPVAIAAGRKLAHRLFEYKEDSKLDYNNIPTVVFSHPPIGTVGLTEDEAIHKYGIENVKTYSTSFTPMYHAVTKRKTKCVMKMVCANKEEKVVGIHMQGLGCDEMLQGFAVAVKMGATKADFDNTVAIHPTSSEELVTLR
# [5] = target: Sorbitol dehydrogenase (Ovis aries) (UniProt P07846); experiment: Inhibition of sorbitol dehydrogenase from sheep liver (40 U/mg of protein); settings: concentration not given here
# [6] = target: T2, Glutathione reductase, mitochondrial (Homo sapiens, UniProt P00390); experiment: as §3; design: species or system Saccharomyces cerevisiae
# T2 sequence (P00390 whole entry): T1 sequence (whole entry)
# [7] = target: T1, Glutathione reductase, mitochondrial (Homo sapiens); experiment: Inhibition of glutathione reductase at 138 uM; settings: Saccharomyces cerevisiae
# [8] = target: T1, Glutathione reductase, mitochondrial (Homo sapiens); experiment: Inhibition of glutathione reductase at 149 uM; settings: Saccharomyces cerevisiae
# Sequence of Sorbitol dehydrogenase (Ovis aries) (P07846 whole entry, looked up): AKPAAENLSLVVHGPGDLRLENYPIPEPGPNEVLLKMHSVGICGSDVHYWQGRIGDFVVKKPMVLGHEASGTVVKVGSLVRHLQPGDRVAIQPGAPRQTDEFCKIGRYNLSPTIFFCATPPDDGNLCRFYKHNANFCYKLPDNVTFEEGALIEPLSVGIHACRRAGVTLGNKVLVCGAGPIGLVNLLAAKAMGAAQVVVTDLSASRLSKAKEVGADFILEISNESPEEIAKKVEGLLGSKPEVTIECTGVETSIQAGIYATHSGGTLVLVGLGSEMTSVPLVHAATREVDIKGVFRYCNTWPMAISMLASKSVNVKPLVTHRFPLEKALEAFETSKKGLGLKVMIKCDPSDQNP
SMILES,inhibition (Bos taurus) [%],IC50 [1],IC50 [3] [µM],other results
O=C(O)c1c(O)nnc2c1CCc1ccccc1-2,8.3,No inhibition,,inhibition [2]: 9.9%
O=C(O)CCCn1nc2c(cc1=O)CCc1ccccc1-2,,No inhibition,11.4,
Cc1cc(C)c2c(c1)C1=NN(CC(=O)O)C(=O)CC1CC2 (stereo unspecified),21.8,,63.5,
O=C1NC(=O)[C@@]2(CCOc3ccc(F)cc32)N1 [SORBINIL],,No inhibition,,
COc1cc2c(cc1OC)-c1nn(CCCC(=O)O)c(=O)cc1CC2,10.1,No inhibition,7.56,
O=C(O)Cn1nc2c(c(C(=O)O)c1=O)CCc1ccccc1-2,,No inhibition,33,inhibition [4]: 23.7%
COc1cc2c(cc1OC)-c1nn(CCC(=O)O)c(=O)cc1CC2,8,No inhibition,162,
COc1cc2c(cc1OC)-c1nn(CC(=O)O)c(=O)cc1CC2,11.3,No inhibition,114,
Cc1cc(C)c2c(c1)-c1nn(CCC(=O)O)c(=O)cc1CC2,,No inhibition,51.5,
Cc1cc(C)c2c(c1)-c1nn(CCCC(=O)O)c(=O)cc1CC2,22.1,No inhibition,17.4,
O=C(O)Cn1nc2c(c(C(=O)O)c1=O)CCCc1ccccc1-2,10.3,,,inhibition [2]: 12.1%
O=C(O)Cn1nc2c(cc1=O)CCCc1ccccc1-2,15.1,No inhibition,76.2,
O=C(O)CCn1nc2c(cc1=O)CCc1ccccc1-2,32.7,No inhibition,133,
O=C(O)c1c2c(n[nH]c1=O)-c1ccccc1CCC2,6.8,,,inhibition [2]: 13.2%
Cc1cc(C)c2c(c1)-c1nn(CC(=O)O)c(=O)cc1CC2,,No inhibition,6.44,
COc1ccc2c(C(=S)N(C)CC(=O)O)cccc2c1C(F)(F)F [TOLRESTAT],,,,inhibition [5]: 16.4%
O=C(O)c1c2c(n[nH]c1=O)-c1ccccc1CC2,,,,Inhibition [6]: 18.9%
O=C(O)Cn1nc2c(c(C(=O)O)c1=O)Cc1ccccc1-2,,No inhibition,,inhibition [4]: 22.3%; inhibition [2]: 32.4%
O=C(O)Cn1nc2c(cc1=O)CCc1ccccc1-2,,No inhibition,12.6,inhibition [7]: 4.2%
O=C(O)c1c(O)nnc2c1Cc1ccccc1-2,0,No inhibition,,Inhibition [6]: 12.3%; inhibition [2]: 5.3%
COc1cc2c(cc1OC)-c1nn(CC(=O)O)c(=O)cc1C2,44.1,No inhibition,26.4,inhibition [8]: 11.2%
O=C(O)Cn1nc2c(cc1=O)Cc1ccccc1-2,,No inhibition,,inhibition [4]: 9.4%; inhibition [2]: 35.8%
